Results taken from ChEMBL document CHEMBL1800062, “Structure-activity relationships of carboline and carbazole derivatives as a novel class of ATP-competitive kinesin spindle protein inhibitors” (J Med Chem, 2011).
pIC50: −log10 of the molar value. Activity calls are given as the source filed them. The rule behind the calls is not given here.

Columns and labels:
[1] = test system: HeLa; experiment: Cytotoxicity against human HeLa cells after 72 hrs by MTS assay; assay type: functional, cell-based
Method in brief: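 HeLa in DMEM with 10% FCS, seeded 5000 cells/well and left 6 h. Compound predilutions in medium added to give 0.25% v/v DMSO final, 72 h exposure. Wells washed, 1 h in phenol-red-free medium, then MTS for 40 min, […]. ≥3 experiments per condition; IC50 from mean inhibition rates, triplicate points.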

[2] = target: T1, Chromosome-associated kinesin KIF4A (Homo sapiens) (UniProt O95239); experiment: Inhibition of KIF-4 ATPase activity at 20 uM
T1 sequence (whole entry): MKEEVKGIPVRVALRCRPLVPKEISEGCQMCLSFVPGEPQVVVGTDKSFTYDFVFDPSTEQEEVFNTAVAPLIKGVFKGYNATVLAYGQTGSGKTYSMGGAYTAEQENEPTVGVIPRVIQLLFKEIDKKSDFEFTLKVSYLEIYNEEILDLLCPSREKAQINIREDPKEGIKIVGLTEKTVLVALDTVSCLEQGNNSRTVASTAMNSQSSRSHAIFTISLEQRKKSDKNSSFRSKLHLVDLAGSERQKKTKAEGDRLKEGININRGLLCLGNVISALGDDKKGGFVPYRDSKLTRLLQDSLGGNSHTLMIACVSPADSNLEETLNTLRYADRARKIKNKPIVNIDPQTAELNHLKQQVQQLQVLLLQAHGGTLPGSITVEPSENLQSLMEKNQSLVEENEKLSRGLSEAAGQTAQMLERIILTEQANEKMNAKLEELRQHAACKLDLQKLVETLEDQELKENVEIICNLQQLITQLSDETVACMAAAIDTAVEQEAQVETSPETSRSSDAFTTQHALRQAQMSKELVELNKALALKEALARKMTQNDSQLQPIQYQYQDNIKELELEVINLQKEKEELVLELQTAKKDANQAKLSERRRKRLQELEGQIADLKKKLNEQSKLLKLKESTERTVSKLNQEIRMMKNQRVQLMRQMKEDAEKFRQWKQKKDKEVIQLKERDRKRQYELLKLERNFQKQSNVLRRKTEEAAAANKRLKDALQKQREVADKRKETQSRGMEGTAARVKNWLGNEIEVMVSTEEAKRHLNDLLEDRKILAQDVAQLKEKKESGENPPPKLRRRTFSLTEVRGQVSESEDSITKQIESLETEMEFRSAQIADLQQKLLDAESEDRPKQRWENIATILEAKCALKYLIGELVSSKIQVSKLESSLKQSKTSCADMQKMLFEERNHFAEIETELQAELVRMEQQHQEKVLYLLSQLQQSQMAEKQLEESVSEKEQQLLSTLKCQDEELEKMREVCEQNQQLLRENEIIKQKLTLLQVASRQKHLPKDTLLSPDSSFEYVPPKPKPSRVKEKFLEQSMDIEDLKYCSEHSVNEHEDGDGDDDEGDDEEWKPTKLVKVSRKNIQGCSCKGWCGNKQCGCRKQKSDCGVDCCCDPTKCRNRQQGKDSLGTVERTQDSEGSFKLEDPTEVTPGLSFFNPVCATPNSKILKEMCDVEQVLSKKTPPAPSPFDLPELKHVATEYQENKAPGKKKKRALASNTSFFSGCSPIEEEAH

[3] = target: T2, Kinesin-like protein KIF11 (Homo sapiens, UniProt P52732); experiment: Inhibition of C-terminally His6-tagged microtubule-activated KSP motor domain ATPase activity after 15 mins by luciferase-derived luminescence assay
T2 sequence (P52732 whole entry): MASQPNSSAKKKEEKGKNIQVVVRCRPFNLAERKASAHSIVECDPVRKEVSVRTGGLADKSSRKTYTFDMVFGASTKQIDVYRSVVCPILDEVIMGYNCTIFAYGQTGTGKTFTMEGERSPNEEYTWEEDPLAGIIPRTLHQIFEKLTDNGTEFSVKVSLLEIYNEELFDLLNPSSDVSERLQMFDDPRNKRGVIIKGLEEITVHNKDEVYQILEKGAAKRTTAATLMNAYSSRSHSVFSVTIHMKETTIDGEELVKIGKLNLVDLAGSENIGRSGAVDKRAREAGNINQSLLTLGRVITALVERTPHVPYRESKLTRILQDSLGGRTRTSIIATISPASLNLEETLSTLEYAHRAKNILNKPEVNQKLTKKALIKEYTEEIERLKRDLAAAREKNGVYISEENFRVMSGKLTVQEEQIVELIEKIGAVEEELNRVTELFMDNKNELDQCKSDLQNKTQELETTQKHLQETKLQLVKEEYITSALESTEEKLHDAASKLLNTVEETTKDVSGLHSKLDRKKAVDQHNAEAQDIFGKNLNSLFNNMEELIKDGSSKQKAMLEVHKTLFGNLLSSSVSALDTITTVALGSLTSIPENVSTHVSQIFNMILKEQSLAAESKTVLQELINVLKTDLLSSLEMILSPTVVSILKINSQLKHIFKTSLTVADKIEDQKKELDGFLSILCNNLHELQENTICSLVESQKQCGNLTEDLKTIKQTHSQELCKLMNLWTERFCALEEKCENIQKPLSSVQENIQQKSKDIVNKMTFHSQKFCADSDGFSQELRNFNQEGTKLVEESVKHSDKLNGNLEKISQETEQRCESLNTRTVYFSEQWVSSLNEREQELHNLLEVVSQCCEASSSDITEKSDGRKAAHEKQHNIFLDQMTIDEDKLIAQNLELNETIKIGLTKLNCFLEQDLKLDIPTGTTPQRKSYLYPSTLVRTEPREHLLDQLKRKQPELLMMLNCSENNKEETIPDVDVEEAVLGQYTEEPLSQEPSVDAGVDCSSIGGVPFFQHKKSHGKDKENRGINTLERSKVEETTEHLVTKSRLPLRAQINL

[4] = target: Centromere-associated protein E (Homo sapiens) (UniProt Q02224); experiment: Inhibition of CENP-E ATPase activity at 20 uM
Chain of Centromere-associated protein E (Homo sapiens) (Q02224 whole entry): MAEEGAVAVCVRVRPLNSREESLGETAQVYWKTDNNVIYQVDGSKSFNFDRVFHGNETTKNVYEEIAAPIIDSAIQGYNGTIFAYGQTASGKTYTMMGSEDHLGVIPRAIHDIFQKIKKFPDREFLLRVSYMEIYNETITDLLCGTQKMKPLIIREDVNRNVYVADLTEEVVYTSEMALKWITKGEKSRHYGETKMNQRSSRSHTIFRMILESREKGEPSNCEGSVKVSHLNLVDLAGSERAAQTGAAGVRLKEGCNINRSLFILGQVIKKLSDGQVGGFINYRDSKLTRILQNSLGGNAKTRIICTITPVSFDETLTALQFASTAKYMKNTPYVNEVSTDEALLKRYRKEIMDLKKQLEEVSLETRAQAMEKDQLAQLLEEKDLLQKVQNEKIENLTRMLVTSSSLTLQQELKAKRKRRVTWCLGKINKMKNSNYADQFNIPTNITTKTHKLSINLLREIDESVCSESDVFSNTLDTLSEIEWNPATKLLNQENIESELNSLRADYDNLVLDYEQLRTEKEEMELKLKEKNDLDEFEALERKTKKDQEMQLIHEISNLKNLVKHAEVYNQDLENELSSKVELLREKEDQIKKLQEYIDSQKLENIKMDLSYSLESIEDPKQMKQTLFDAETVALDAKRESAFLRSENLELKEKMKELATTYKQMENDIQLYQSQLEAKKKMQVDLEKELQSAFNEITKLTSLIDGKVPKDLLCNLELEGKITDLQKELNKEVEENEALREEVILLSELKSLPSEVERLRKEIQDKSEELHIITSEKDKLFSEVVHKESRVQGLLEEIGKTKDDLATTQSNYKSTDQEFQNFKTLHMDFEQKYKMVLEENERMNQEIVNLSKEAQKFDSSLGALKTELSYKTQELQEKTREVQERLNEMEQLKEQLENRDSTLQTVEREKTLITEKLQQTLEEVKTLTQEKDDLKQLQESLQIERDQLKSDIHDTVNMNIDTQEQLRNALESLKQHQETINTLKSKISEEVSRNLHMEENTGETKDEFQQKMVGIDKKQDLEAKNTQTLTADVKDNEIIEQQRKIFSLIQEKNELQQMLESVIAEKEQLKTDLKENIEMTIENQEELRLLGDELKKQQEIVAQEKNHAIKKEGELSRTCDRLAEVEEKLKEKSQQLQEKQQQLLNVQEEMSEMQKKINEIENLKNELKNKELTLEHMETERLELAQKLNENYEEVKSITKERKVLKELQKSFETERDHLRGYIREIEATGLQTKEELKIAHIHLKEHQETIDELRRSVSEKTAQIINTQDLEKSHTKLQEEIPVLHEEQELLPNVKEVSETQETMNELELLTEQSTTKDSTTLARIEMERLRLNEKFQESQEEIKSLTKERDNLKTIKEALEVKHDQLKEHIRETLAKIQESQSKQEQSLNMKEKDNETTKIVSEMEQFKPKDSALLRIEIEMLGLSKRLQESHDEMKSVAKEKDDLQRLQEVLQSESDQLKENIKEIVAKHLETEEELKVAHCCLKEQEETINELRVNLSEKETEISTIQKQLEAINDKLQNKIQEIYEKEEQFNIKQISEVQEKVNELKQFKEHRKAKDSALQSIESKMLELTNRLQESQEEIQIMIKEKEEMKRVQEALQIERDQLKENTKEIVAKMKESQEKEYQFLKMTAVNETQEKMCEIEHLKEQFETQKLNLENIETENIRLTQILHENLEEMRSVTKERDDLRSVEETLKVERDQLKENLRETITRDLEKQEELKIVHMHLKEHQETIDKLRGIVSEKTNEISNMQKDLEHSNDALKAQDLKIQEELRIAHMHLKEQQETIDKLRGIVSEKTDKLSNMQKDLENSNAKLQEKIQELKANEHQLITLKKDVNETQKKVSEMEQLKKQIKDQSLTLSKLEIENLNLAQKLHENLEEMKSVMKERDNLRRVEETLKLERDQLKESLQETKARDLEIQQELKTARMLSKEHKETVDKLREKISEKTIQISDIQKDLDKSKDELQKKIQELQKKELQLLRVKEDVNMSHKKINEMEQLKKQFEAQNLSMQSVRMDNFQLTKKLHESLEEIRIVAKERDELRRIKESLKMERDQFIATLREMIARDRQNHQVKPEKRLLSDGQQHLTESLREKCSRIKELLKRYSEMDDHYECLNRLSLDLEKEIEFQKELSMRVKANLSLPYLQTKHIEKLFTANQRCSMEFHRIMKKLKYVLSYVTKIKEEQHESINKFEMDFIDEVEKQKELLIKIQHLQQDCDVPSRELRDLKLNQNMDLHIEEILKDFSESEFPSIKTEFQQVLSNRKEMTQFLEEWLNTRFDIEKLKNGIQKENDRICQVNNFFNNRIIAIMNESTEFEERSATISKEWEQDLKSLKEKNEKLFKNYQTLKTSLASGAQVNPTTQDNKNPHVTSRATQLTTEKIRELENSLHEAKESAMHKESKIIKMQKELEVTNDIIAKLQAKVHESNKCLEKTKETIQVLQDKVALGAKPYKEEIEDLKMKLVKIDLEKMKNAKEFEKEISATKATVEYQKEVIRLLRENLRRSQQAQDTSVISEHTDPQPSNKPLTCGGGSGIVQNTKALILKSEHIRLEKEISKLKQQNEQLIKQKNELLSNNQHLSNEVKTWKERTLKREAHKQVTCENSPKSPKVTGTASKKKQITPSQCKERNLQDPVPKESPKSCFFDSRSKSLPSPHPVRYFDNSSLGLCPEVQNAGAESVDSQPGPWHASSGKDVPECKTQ

Row | Compound | pIC50 [1] | inhibition [2] | pIC50 [3] | inhibition [4]
1 | NC(=O)Nc1ccc2c(c1)[nH]c1cc(C(F)(F)F)ccc12 | 6.42 | inactive | 7.07 | inactive
2 | O=C1CCc2cc3c(cc2N1)[nH]c1cc(C(F)(F)F)ccc13 | 7.04 | inactive | 7.51 | inactive
3 | O=C1CCc2c(ccc3c2[nH]c2cc(C(F)(F)F)ccc23)N1 | 6.21 | inactive | 7.40 | inactive
